Experiments:
L5178Y [1] = assay: Cytotoxicity against parental mouse L5178Y cells assessed as inhibition of cell growth incubated for 24 hrs by MTT assay; assay type: functional, cell-based
Method in brief: (§1)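 L5178Y parental and human ABCB1 retrovirus-transfected lines were grown in McCoy's 5A with 10% heat-inactivated horse serum, and the MDR line was kept under colchicine 60 ng/mL. Cells were seeded at 1×10^4/well and given 2-fold dilutions from 100 μM maximum, in duplicate, for 24 h. MTT was added for 4 h, then SDS/HCl overnight at 37 °C, with OD read at 550 nm (ref 630 nm). Growth inhibition was computed against cell and medium controls, and IC50 came from curve fitting (mean ± SD).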

L5178Y [2] = assay: (§2) Modulation of P-glycoprotein mediated Rhodamine-123 efflux in multi-drug resistant mouse L5178Y cells tranfected with ABCB1 gene assessed as fluorescence activity ratio at 2 uM preincubated for 10 mins followed by rhodamine-123 addition and measured after 20 mins by flow cytometric analysis (reference value: 1.01); assay type: cell-based; settings: filed as modulator, time 30.0 min
Method in brief: (§3)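 Cells were held in serum-free McCoy's 5A with compound at 2.0 or 20 μM, verapamil 20 μM as positive control and DMSO 2% as solvent control, for 10 min at room temperature. R123 was then added (5.2 μM final) for 20 min at 37 °C, followed by two washes into PBS and flow cytometry (FL-1 mean fluorescence). FAR = (MDR treated/untreated FL-1) divided by (PAR treated/untreated FL-1).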

L5178Y [3] = assay: Cytotoxicity against multi-drug resistant mouse L5178Y cells transfected with ABCB1 gene assessed as inhibition of cell growth incubated for 24 hrs by MTT assay; assay type: functional, cell-based; method in brief: as §1
L5178Y [4] = assay: as §2, with “ratio by measuring fold change” for “ratio”, “at 20” for “at 2”, “analysis relative to verapamil” for “analysis (reference value: 1.01)”; assay type: cell-based; settings: filed as modulator, time 30.0 min; method in brief: as §3
L5178Y [5] = assay: Synergistic cytotoxicity against multi-drug resistant mouse L5178Y cells transfected with ABCB1 gene assessed as combination index measured after 48 hrs in the presence of doxorubicin by MTT assay; assay type: functional
Method in brief: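 This was a fixed-ratio checkerboard in L5178Y-MDR cells, with doxorubicin diluted from 14.7 to 0.1 μM against serial dilutions of the modulator. Cells were seeded at 2×10^5/mL, incubated 48 h, and read by MTT. Each curve was fitted linearly to the Chou–Talalay median-effect equation, keeping only fits with r > 0.90. CI at 50% inhibition is given as the mean ± SD of three CI values from different drug ratios.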

L5178Y [6] = assay: as §2, with “ratio by measuring fold change” for “ratio”, “relative to verapamil” for “(reference value: 1.01)”; assay type: cell-based; settings: filed as modulator, time 30.0 min; method in brief: as §3

SMILES | IC50 (L5178Y [1]) | Ratio (L5178Y [2]) | IC50 (L5178Y [3]) | fold change (FC) (L5178Y [4]) | CI (L5178Y [5]) | fold change (FC) (L5178Y [6])
COc1cc(O)c2c(c1)O[C@H](c1ccc(OCC3CO3)cc1)CC2=O (stereo partly drawn) | ≥ 11.3 µM | 1.17 | ≥ 11.3 µM | – | – | –
O=C(N/N=C1\C[C@@H](c2ccc(O)cc2)Oc2cc(O)cc(O)c21)OCc1ccccc1 | ≥ 11.3 µM | 0.76 | ≥ 11.3 µM | – | – | –
O=C(Cc1c[nH]c2ccccc12)N/N=C1\C[C@@H](c2ccc(O)cc2)Oc2cc(O)cc(O)c21 | ≥ 11.3 µM | 1 | ≥ 11.3 µM | – | – | –
CN(C)C(=S)N/N=C1\C[C@@H](c2ccc(O)cc2)Oc2cc(O)cc(O)c21 | ≥ 11.3 µM | 2.17 | ≥ 11.3 µM | – | – | –
COc1ccc([C@@H]2C/C(=N\NC(=O)c3ccco3)c3c(O)cc(OC)cc3O2)cc1 | 2.7 µM | 2.24 | 3.4 µM | – | – | –
COc1cc(O)c2c(c1)O[C@H](c1ccc(O)cc1)CC2=O [SAKURANETIN] | ≥ 11.3 µM | 1.06 | ≥ 11.3 µM | – | – | –
Oc1ccc([C@@H]2C/C(=N\Nc3ccccc3)c3c(O)cc(O)cc3O2)cc1 | ≥ 11.3 µM | 1.16 | ≥ 11.3 µM | – | – | –
COc1cc(O)c2c(c1)O[C@H](c1ccc(OCC(O)CN3CCCCC3)cc1)CC2=O (stereo partly drawn) | 9.3 µM | 3.08 | 17.4 µM | – | – | –
O=C1C[C@@H](c2ccc(O)cc2)Oc2cc(O)cc(O)c21 [NARINGENIN] | ≥ 11.3 µM | 0.72 | ≥ 11.3 µM | – | – | –
CCN(CC)CC(O)COc1ccc([C@@H]2CC(=O)c3c(O)cc(OC)cc3O2)cc1 (stereo partly drawn) | ≥ 11.3 µM | 4.06 | ≥ 11.3 µM | – | – | –
COc1cc(O)c2c(c1)O[C@H](c1ccc(O)cc1)C/C2=N\NC(=O)Cc1c[nH]c2ccccc12 | ≥ 11.3 µM | 1.12 | ≥ 11.3 µM | – | – | –
COc1cc(O)c2c(c1)O[C@H](c1ccc(O)cc1)C/C2=N\NC(=O)c1ccco1 | ≥ 11.3 µM | 1.28 | ≥ 11.3 µM | – | – | –
COc1ccc([C@@H]2CC(=O)c3c(O)cc(OC)cc3O2)cc1 | ≥ 11.3 µM | 1.03 | ≥ 11.3 µM | – | – | –
COc1cc(O)c2c(c1)O[C@H](c1ccc(O)cc1)C/C2=N\Nc1ccc(Br)cn1 | 4.3 µM | 2.1 | 12.7 µM | – | – | –
Oc1ccc([C@@H]2C/C(=N\Nc3cnccn3)c3c(O)cc(O)cc3O2)cc1 | ≥ 11.3 µM | 1.65 | ≥ 11.3 µM | – | – | –
COc1cc(O)c2c(c1)O[C@H](c1ccc(OCC(O)CSc3ccccc3)cc1)CC2=O (stereo partly drawn) | ≥ 11.3 µM | 0.92 | ≥ 11.3 µM | – | – | –
COc1cc(O)c2c(c1)O[C@H](c1ccc(O)cc1)C/C2=N\NC(=O)OCc1ccccc1 | ≥ 11.3 µM | 4.14 | ≥ 11.3 µM | 7 | 0.638 | –
COc1ccc([C@@H]2C/C(=N\NC(=O)OCc3ccccc3)c3c(O)cc(OC)cc3O2)cc1 | > 100 µM | 0.94 | 7.2 µM | – | 0.445 | –
COc1cc(O)c2c(c1)O[C@H](c1ccc(O)cc1)C/C2=N\N | ≥ 11.3 µM | 1.26 | ≥ 11.3 µM | – | – | –
COc1cc(O)c2c(c1)O[C@H](c1ccc(OCC(O)Cc3c[nH]c4ccccc34)cc1)CC2=O (stereo partly drawn) | ≥ 11.3 µM | 0.86 | ≥ 11.3 µM | – | – | –

SMILES | IC50 (L5178Y [1]) | Ratio (L5178Y [2]) | IC50 (L5178Y [3]) | fold change (FC) (L5178Y [4]) | CI (L5178Y [5]) | fold change (FC) (L5178Y [6])
COc1cccc(/C=N/N=C2\C[C@@H](c3ccc(O)cc3)Oc3cc(OC)cc(O)c32)c1 | ≥ 11.3 µM | 0.78 | ≥ 11.3 µM | – | – | –
COc1ccc([C@@H]2C/C(=N\NC(=O)c3ccc(N)cc3)c3c(O)cc(OC)cc3O2)cc1 | 3.9 µM | 1.32 | 1.3 µM | – | – | –
COc1ccc([C@@H]2C/C(=N\Nc3ccccc3)c3c(O)cc(OC)cc3O2)cc1 | ≥ 11.3 µM | 1.8 | ≥ 11.3 µM | – | – | –
O=C(N/N=C1\C[C@@H](c2ccc(O)cc2)Oc2cc(O)cc(O)c21)c1ccco1 (stereo in doubt) | ≥ 11.3 µM | 0.86 | ≥ 11.3 µM | – | – | –
COc1cc(O)c2c(c1)O[C@H](c1ccc(O)cc1)C/C2=N\NC(=O)c1ccc(N)cc1 | ≥ 11.3 µM | 0.96 | ≥ 11.3 µM | – | – | –
N/N=C1\C[C@@H](c2ccc(O)cc2)Oc2cc(O)cc(O)c21 | ≥ 11.3 µM | 0.72 | ≥ 11.3 µM | – | – | –
Oc1ccc([C@@H]2C/C(=N\Nc3ccc(Br)cn3)c3c(O)cc(O)cc3O2)cc1 | ≥ 11.3 µM | 1.08 | ≥ 11.3 µM | – | – | –
COc1cc(O)c2c(c1)O[C@H](c1ccc(OCC(O)CNC3CCN(Cc4ccccc4)CC3)cc1)CC2=O (stereo partly drawn) | ≥ 11.3 µM | 18.7 | ≥ 11.3 µM | 6 | 0.108 | 2
COc1cc(O)c2c(c1)O[C@H](c1ccc(O)cc1)C/C2=N\NC(=O)c1ccc(C(F)(F)F)cc1 | ≥ 11.3 µM | 0.83 | ≥ 11.3 µM | – | – | –
COc1ccc([C@@H]2C/C(=N\Nc3ccc(Br)cn3)c3c(O)cc(OC)cc3O2)cc1 | 8 µM | 10.7 | 10.7 µM | – | – | –
Cn1cccc1/C=N/N=C1\C[C@@H](c2ccc(O)cc2)Oc2cc(O)cc(O)c21 | ≥ 11.3 µM | 0.64 | ≥ 11.3 µM | – | – | –
COc1cc(O)c2c(c1)O[C@H](c1ccc(O)cc1)C/C2=N\NC(=O)c1cccs1 | 9.4 µM | 1.39 | 12 µM | – | – | –
COc1ccc([C@@H]2C/C(=N\N)c3c(O)cc(OC)cc3O2)cc1 | ≥ 11.3 µM | 0.85 | ≥ 11.3 µM | – | – | –
COC(=O)C1CCN(CC(O)COc2ccc([C@@H]3CC(=O)c4c(O)cc(OC)cc4O3)cc2)CC1 (stereo partly drawn) | ≥ 11.3 µM | 8.01 | ≥ 11.3 µM | – | – | –
COc1cc(O)c2c(c1)O[C@H](c1ccc(OCC(O)CCl)cc1)CC2=O (stereo partly drawn) | ≥ 11.3 µM | 1.33 | ≥ 11.3 µM | – | – | –
COc1cc(O)c2c(c1)O[C@H](c1ccc(O)cc1)C/C2=N\Nc1ccccc1 | ≥ 11.3 µM | 1.16 | ≥ 11.3 µM | – | – | –
Oc1ccc([C@@H]2C/C(=N\N=C\c3c[nH]c4ccccc34)c3c(O)cc(O)cc3O2)cc1 | ≥ 11.3 µM | 0.95 | ≥ 11.3 µM | – | – | –
O=C(N/N=C1\C[C@@H](c2ccc(O)cc2)Oc2cc(O)cc(O)c21)c1cccs1 (stereo in doubt) | ≥ 11.3 µM | 0.92 | ≥ 11.3 µM | – | – | –
COc1ccc([C@@H]2C/C(=N\NC(=O)Cc3c[nH]c4ccccc34)c3c(O)cc(OC)cc3O2)cc1 | 8.6 µM | 2.47 | 7.5 µM | – | – | –
